# Assay outcomes deposited in PubChem BioAssay by Sanford-Burnham Center for Chemical Genomics.
# Only some compounds are listed: those with a hit (about 1.5% of all), similar ones and a draw of the others.
# APJ antagonist: antagonists of human apelin receptor APJ, primary screen, CHO-K1 cells, beta-arrestin complementation, luminescence; inhibition, % at 20 µM; 330,000 tested, 0.32% active; AID 2521, 2010;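 active means inhibition above about 40% at 20 µM, limit read from the data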;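 further: cells challenged with 10 nM apelin-13 agonist together with compound; plate controls were apelin-13 plus DMSO wells for no effect and DMSO wells lacking apelin-13 for full effect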
# CCR6 antag: CCR6 receptor antagonists, primary screen, cell-based, CHO-K1, luminescence, beta-arrestin, uHTS; C-C chemokine receptor type 6 (Homo sapiens), P51684; CHO-K1 CCR6 PathHunter beta-arrestin, CCL20-stimulated; inhibition, % at 20 µM; 340,000 tested, 0.49% active; AID 493098, 2011;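 active means compounds whose inhibition of the agonist-driven luminescence signal at 20 µM reaches about 50%, limit read from the data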;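 further: cells stimulated with CCL20 at 14 nM final; plate controls were DMSO with CCL20 for no effect and DMSO without agonist for full effect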
# CXCR6 block: CXCR6 receptor inhibitors, primary screen, cell-based, beta-arrestin, luminescence, CHO-K1 PathHunter, 1536-well | AID 602244, 2012 | C-X-C chemokine receptor type 6 (Homo sapiens), O00574 | 360,000 tested, 0.36% active | inhibition, % at 20 µM; in the data active means inhibition above about 34%, passing the limit was not always enough;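 further: antagonist mode with CXCL16 agonist at 10 nM final; 0% = 10 nM CXCL16 with DMSO and 100% = unstimulated wells without agonist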
# Target sequence (O00574 whole entry, looked up): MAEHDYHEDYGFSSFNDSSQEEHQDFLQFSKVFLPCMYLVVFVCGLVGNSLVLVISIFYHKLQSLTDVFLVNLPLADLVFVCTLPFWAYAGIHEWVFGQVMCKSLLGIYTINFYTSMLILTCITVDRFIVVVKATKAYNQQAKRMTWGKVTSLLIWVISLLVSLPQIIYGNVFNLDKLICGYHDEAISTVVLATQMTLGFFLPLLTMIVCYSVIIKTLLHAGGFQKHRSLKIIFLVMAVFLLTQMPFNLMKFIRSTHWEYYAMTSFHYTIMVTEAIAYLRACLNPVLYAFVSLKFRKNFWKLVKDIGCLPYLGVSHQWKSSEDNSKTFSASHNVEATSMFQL
# APJ agonist: agonists of human apelin receptor APJ, primary screen, CHO-K1 cells, PathHunter beta-arrestin, luminescence; P35414; 0% DMSO wells, 100% apelin; activation, % at 20 µM; 330,000 tested, 0.11% active; AID 2520, 2010;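 active means activation more than six SD over the plate average, tested at 20 µM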;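 further: 0% = DMSO alone and 100% = apelin-13 at 10 nM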
#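 Test system – PathHunter CHO-K1 APJ (AGTRL-1) beta-arrestin reporter cells · Input – 1000 cells/well · Compound – single test compound dose, 20 µM final, 1% DMSO · Times – compound stimulation 90 min at 25 °C, detection 60 min · Technique – beta-gal luminescence · Read-out basis – APJ–arrestin association signal · Control set – negative DMSO alone, positive Apelin-13 at 10 nM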
# EBI2 antag: EBI2 receptor antagonists, beta-arrestin recruitment, primary screen, cell-based, luminescence, 7a,25-OHC stimulation, uHTS; G-protein coupled receptor 183 (Homo sapiens), P32249; 7a,25-OHC stimulated; inhibition, % at 5 µM; 360,000 tested, 0.81% active; in the data active means inhibition above about 38%;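 further: enzyme fragment complementation signal reports receptor beta-arrestin coupling in cells; 0% = agonist plus DMSO wells and 100% = wells without agonist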
# APJ antag confirm: APJ antagonists blocking beta-arrestin recruitment, confirmation, cell-based, luminescence, single concentration, uHTS hits | shares compounds with APJ antagonist | antagonist mode | inhibition, % at 20 µM | 950 tested, 66% active; in the data active means inhibition above about 50%
# Active calls of the source: *; x = no result shown.
SMILES,APJ antagonist,CCR6 antag,CXCR6 block,APJ agonist,EBI2 antag,APJ antag confirm
CCOCCOC(=O)C1=C(C)NC2=C(C(=O)CC(c3cccs3)C2)C1c1ccsc1 (stereo unspecified),44.9*,47.0,25.4,-6.7,31.3,56.8*
O=C(CN1C(=O)c2ccccc2C1=O)NCC(=O)OCC(=O)c1cccc([N+](=O)[O-])c1,70.3*,49.0,24.3,-9.3,16.4,102.6*
O=C1CCN(Cc2ccc(Br)cc2)CCN1[C@H](CO)Cc1ccccc1,45.2*,19.1,25.1,-4.7,5.7,30.0
CCN(c1ccccc1)S(=O)(=O)c1ccc(Cl)c(NC(=O)CN2C(=O)NC3(CCCC3)C2=O)c1,40.7*,43.1,34.2,-4.5,16.2,65.6*
COC(=O)C(CC(C)C)NC(=O)C(Cc1ccccc1)NC(=O)C1CCCN1C(=O)OC(C)(C)C (stereo unspecified),48.5*,52.1*,36.2,-6.1,6.1,37.3
Oc1c(N=Nc2ccccn2)ccc2ccccc12,67.7*,50.4*,31.8,-12.2,36.1,113.2*
C(=C\c1ccccc1)/CN1CCN(C(c2ccnc3ccccc23)c2nnnn2-c2ccc3c(c2)OCCO3)CC1 (stereo unspecified),x,x,6.5,x,22.0,x
COc1ccc(-c2cc(-c3ccccc3)nc(NN)n2)cc1OC,57.2*,86.5*,43.0*,-12.9,13.2,129.2*
C#CCOCCOCCOCCNc1nc(N2CCOCC2)nc(N2CCN(C(=O)CCCCCCCCCCNC(=O)[C@@H]([C@H](C)CC)n3cc(CCCCCN)nn3)CC2)n1,13.8,13.4,1.0,0.5,-6.1,x
O=C1OCC/C1=C\NCCCCCCCCN/C=C1\CCOC1=O,x,x,0.5,x,1.9,x
O=C(c1cc(C2CCCCN2C(=O)CCCc2ccccc2)on1)N1CCOCC1 (stereo unspecified),x,x,1.9,x,-8.5,x
Cc1c(Cl)cccc1NC(=O)COC(=O)c1ccc(CN2CCCC2=O)cc1,3.2,8.6,-2.1,2.1,-6.3,x
CCC1=NN(C(=O)c2ccc(Cl)cc2)C(O)(c2ccccc2)C1 (stereo unspecified),40.9*,48.5,32.9,-3.5,10.6,47.6
Nc1[nH]c2cc([N+](=O)[O-])ccc2c1-c1ccccn1,47.3*,49.1,33.9,-6.6,19.7,99.5*
COc1ccc(C(=O)/C=C/C(=O)N(CC(=O)NC2CCCCC2)CC2CCCO2)c(O)c1 (stereo unspecified),55.7*,86.7*,68.3*,-3.6,6.0,109.6*
COc1ccc2nc(NC(=S)N(C)C)sc2c1,51.0*,45.1,35.3,-8.6,-0.5,44.3
O=C(/C=C/c1ccccn1)c1ccc(Br)cc1O,x,17.3,-1.2,x,12.9,x
CC(=O)Nc1sc(N)nc1-c1ccccc1,9.3,6.4,3.7,-4.9,-0.2,x
O=C(CN1C(=O)C2C3CC(C(Br)C3Br)C2C1=O)OCC(=O)c1cccc([N+](=O)[O-])c1 (stereo unspecified),44.1*,41.6,26.1,-7.2,4.8,58.5*
CCNc1c(N)c(=O)oc2ccccc12,18.6,15.9,-8.6,-3.8,3.1,x
ON1C(c2ccccc2C(F)(F)F)N(O)[C@H]2CCCC[C@H]21 (stereo partly specified),40.2*,29.4,19.8,-7.9,0.0,38.0
O=C(CN1C(=O)C2CC=CCC2C1=O)OCC(=O)c1ccc(Cl)c([N+](=O)[O-])c1 (stereo unspecified),78.9*,79.1*,58.2*,-31.6,14.5,149.1*
CCCCCCn1c(=O)n2n(c1=O)[C@@H]1CN(S(=O)(=O)c3ccc(C)cc3)C[C@]1(O)[C@@H](OC(=O)NCC1CCCCC1)C2,x,x,-4.9,x,19.9,x
CCCCn1nnnc1C(C1CC1)N1CCN(C/C=C/c2ccccc2)CC1 (stereo unspecified),x,x,2.4,x,14.5,x
CC1CC(=O)Nc2ccccc2N1S(=O)(=O)c1ccccc1 (stereo unspecified),59.5*,-2.9,-3.6,2.6,0.6,45.1
SMILES,APJ antagonist,CCR6 antag,CXCR6 block,APJ agonist,EBI2 antag,APJ antag confirm
Nc1ccc(-c2c3ccc(=O)cc-3oc3cc(O)ccc23)c(C(=O)O)c1,43.1*,38.9,25.5,-8.7,7.4,66.2*
CC(C)(C)C1C/C(=C/c2ccccn2)C(=O)/C(=C/c2ccccn2)C1 (stereo unspecified),44.5*,64.6*,32.4,-8.5,18.2,45.9
COc1cc(/C=N/n2cnn(Cc3ccccc3Cl)c2=S)cc(OC)c1OC,11.2,12.4,-1.2,-3.4,13.6,x
Cc1c(C(=O)NCc2ccccc2CN2CCCC2)oc2ccc(F)cc12,6.8,9.6,1.5,-3.1,-2.2,x
Cc1[nH]c2ccccc2c1Cc1nnc(SCc2ccccc2)o1,48.3*,1.3,5.7,-4.2,12.3,30.8
CC(C)C(=O)Nc1cccc(C(=O)OCC(=O)c2ccc(Cl)cc2Cl)c1,48.9*,36.5,2.0,-4.6,20.8,50.3*
COc1ccccc1NS(=O)(=O)c1cc([N+](=O)[O-])ccc1N/N=C/c1c[nH]c2ccccc12,56.1*,50.0*,39.3,-9.4,54.3*,90.7*
CC(C)(C)c1ccc(NC(=O)COC(=O)c2ccc3ncsc3c2)cc1,-12.8,12.8,-8.0,-1.9,-6.8,x
O=C(CCc1ccccc1)OCC(=O)c1cccc([N+](=O)[O-])c1,65.5*,42.5,16.0,-8.1,8.1,64.1*
O=C(CN1C(=O)c2ccccc2S1(=O)=O)Nc1ccc([N+](=O)[O-])cc1,3.3,4.5,4.3,-1.6,-4.0,x
COc1cccc(Nc2nc(-c3sc(N)nc3C)cs2)c1,-33.6,6.4,-7.4,-0.4,2.1,x
COc1cc2c(=O)n(Cc3ccccc3)c(=O)n(CC(=O)NCC3CCCO3)c2cc1OC (stereo unspecified),40.2*,3.0,-4.5,-1.5,2.6,6.9
CC(Oc1ccccc1Cl)C(=O)Nc1ccccc1C(=O)N1CCOCC1 (stereo unspecified),3.1,7.1,-5.0,-4.4,-9.5,x
O=C(N=Nc1c(O)[nH]c2ccc([N+](=O)[O-])cc12)c1ccccc1Cl,25.1,29.2,16.5,-8.7,4.2,x
COc1ccc(Cn2nnnc2C(c2cc(OC)ccc2OC)N2CCC(C(N)=O)CC2)cc1 (stereo unspecified),42.9*,-2.8,-2.1,-0.7,-5.6,19.7
O=C(Nc1ccc(C(=O)NCCCN2CCN(c3ccc(F)cc3)CC2)cc1)C1=CSCCO1,6.3,-5.6,-11.6,0.9,-0.9,x
COc1cc(NC2c3ccccc3C(=O)N2Cc2ccc3c(c2)OCO3)cc(OC)c1 (stereo unspecified),10.5,9.1,1.8,-4.2,-6.1,x
Cc1cc(OC(C)C(=O)NCCCN2CCOCC2)c2c(C)c(C)c(=O)oc2c1 (stereo unspecified),6.2,1.6,-0.3,0.2,-2.5,x
